Laboratory results reported in ChEMBL document CHEMBL1828499, “Design and synthesis of inhibitors of noroviruses by scaffold hopping” (Bioorg Med Chem, 2011).

Legend:
[1] = Cytotoxicity against human HG23 cells after 48 hrs; format: cell-based; settings: read-out: TD50
In short: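 HG23 cells (Norwalk virus replicon-harboring) exposed to each compound at 0 (mock-DMSO) to 320 μM for 48 hr; viability read with a cell cytotoxicity assay kit; median toxic dose (TD50) calculated.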

Norovirus = assay: Antiviral activity against Norovirus infected in human HG23 cells assessed as inhibition of viral replication after 24 hrs by qRT-PCR; format: functional; settings: HG23, 24 h, read-out: ED50 (the source's name)
In short: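 HG23 cells (harbouring NV replicon), one day old and 80–90% confluent, exposed to each compound over 0 (mock-DMSO) to 20 μM. NV genome levels measured by qRT-PCR; ED50 for genome level taken at 24 hr post-treatment.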

Row | Structure (SMILES) | CC50 at 48 h [1] | EC50 (Norovirus)
1 | CCCCc1cn(Cc2cccc(Oc3ccccc3)c2)nn1 | 40 µM | 6 µM
2 | O=C1NCCN1Cc1cccc(Oc2ccccc2)c1 | 95 µM | 8 µM
3 | CC(C)(O)c1cn(Cc2cccc(Oc3ccccc3)c2)nn1 | – | > 20 µM
4 | O=C(O)CN1CCN(Cc2cccc(Oc3ccccc3)c2)C1=O | – | > 20 µM
5 | O=C1N(CCN2CCN(CCN3CCN(Cc4cccc(Oc5ccccc5)c4)C3=O)CC2)CCN1Cc1cccc(Oc2ccccc2)c1 | 2.5 µM | 0.5 µM
6 | O=C(O)CCCc1cn(Cc2cccc(Oc3ccccc3)c2)nn1 | – | > 20 µM
7 | O=C1CN(Cc2cccc(Oc3ccccc3)c2)S(=O)(=O)N1 | – | > 20 µM
8 | c1ccc(Oc2cccc(Cc3nn[nH]n3)c2)cc1 | – | > 20 µM
9 | O=S1(=O)NCCCN1Cc1cccc(Oc2ccccc2)c1 | – | > 20 µM
10 | c1ccc(Oc2cccc(Cn3ccnn3)c2)cc1 | 100 µM | 10 µM
11 | Cn1nnc(Cc2cccc(Oc3ccccc3)c2)n1 | – | > 20 µM
12 | CC(C)(C)OC(=O)CN1CCN(Cc2cccc(Oc3ccccc3)c2)C1=O | 55 µM | 12 µM
13 | O=C1NCCCN1Cc1cccc(Oc2ccccc2)c1 | – | > 20 µM
14 | O=C1N(CCN2CCOCC2)CCN1Cc1cccc(Oc2ccccc2)c1 | 120 µM | 16 µM
15 | C[Si](C)(C)c1cn(Cc2cccc(Oc3ccccc3)c2)nn1 | 30 µM | 7 µM
16 | c1ccc(Oc2cccc(Cn3ccnc3)c2)cc1 | 35 µM | 8 µM
